Assays:
COS-7 [1] = experiment: Cytotoxicity against African green monkey COS7 cells assessed as cell viability at 10 uM incubated for 72 hrs by MTT assay; conditions: chlorocebus aethiops, cos-7, 72 h
K562 [2] = experiment: Induction of cell sensitization to imatinib in imatinib-resistant human K562 cells assessed as cell death at 10 uM incubated for 72 hrs in presence of 1 uM imatinib by PI staining based flow cytometry (reference value: 19%); type: functional
COS-7 [3] = experiment: Cytotoxicity against African green monkey COS7 cells assessed as cell viability at 10 uM incubated for 72 hrs by MTT assay; type: cell-based; conditions: chlorocebus aethiops, cos-7, 72 h
Summary of the method: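 COS-7 cells in DMEM with 10% FCS and L-glutamine, no antibiotics or phenol red. Seeded 2×10^3/well in triplicate, grown 24 h, then compound added at 10 µM final and incubated 72 h. Modified MTT (tetrazolium) metabolic-activity readout by absorbance. DMSO control set to 100%; DMSO ≤0.1%. Mean + SD of ≥3 experiments, triplicate determinations.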

[4] = biological target: T1, Peroxisome proliferator-activated receptor gamma (Homo sapiens, UniProt P37231); experiment: Agonist activity at Gal4-fused human PPARgamma transfected in African green monkey COS7 cells co-transfected with pGal5-TK-pGL3 and pRenilla-CMV assessed as receptor transactivation at 10 uM incubated for 39 hrs by dual luciferase reporter gene assay relative to piaglitazone; type: cell-based; conditions: COS-7, human, read-out: max activation
T1 sequence (P37231 whole entry): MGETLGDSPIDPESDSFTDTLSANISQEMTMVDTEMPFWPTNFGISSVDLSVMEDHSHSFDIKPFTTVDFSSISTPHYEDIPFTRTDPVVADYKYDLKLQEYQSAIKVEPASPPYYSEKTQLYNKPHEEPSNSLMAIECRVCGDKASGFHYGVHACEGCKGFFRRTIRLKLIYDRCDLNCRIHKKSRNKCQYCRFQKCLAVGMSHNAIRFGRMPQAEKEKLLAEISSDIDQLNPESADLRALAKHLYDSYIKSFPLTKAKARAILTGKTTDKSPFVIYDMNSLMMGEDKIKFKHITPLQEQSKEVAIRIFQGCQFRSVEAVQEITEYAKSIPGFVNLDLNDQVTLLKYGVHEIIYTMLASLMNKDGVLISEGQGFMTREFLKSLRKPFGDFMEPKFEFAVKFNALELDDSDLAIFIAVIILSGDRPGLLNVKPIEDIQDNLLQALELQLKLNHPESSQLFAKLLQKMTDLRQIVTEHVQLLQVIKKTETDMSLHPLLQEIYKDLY
Summary of the method: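 COS-7 cells (10^4/well, triplicates) grown 24 h, then transiently transfected with pGal5-TK-pGL3 (90 ng), pGal4-hPPARγDEF (9 ng) and pRenilla-CMV (3 ng). Compound added 7 h later, incubation 39 h. Cells lysed by freezing at -80 °C overnight plus lysis buffer. Firefly luciferase normalised to Renilla. Activity at 10 µM expressed relative to pioglitazone at 10 µM (100%). Mean ± SD of ≥3 experiments.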

[5] = Modulation of STAT5 expression in imatinib-resistant human K562 cells assessed as STAT5 level at 5 uM measured after 6 hrs in presence of imatinib by Jess Simple Western immunoassay (reference value: 100%); type: functional
[6] = Cytotoxicity against human HS5 cells assessed as cell death at 5 uM incubated for 72 hrs by PI staining based flow cytometry; conditions: hs5, 72 h
Summary of the method: (§1)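 HS-5 stromal cells in DMEM with 10% FCS, 5% CO2, 37 °C. Seeded 0.5×10^5/well, given compound (5 µM) alone or with imatinib, and incubated 72 h. Cells stained with PI/Triton X-100 for 2 h at 4 °C. Dead cells counted by flow cytometry as sub-G1 nuclei. DMSO vehicle control included.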

K562 [7] = experiment: Induction of cell sensitization to imatinib in imatinib-resistant human K562 cells assessed as cell death at 5 uM incubated for 72 hrs in presence of 1 uM imatinib by PI staining based flow cytometry (reference value: 19%); type: functional
[8] = Modulation of STAT5 expression in imatinib-resistant human K562 cells assessed as STAT5 level at 5 uM measured after 6 hrs by Jess Simple Western immunoassay (reference value: 100%); type: functional
Summary of the method: (§2)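 K562-resistant (doxorubicin-resistant KD225) cells treated 6 h with compound at 5 µM, alone or with 1 µM imatinib, against a DMSO control. Total protein extracts analysed by capillary Jess Simple Western. STAT5 antibody 10 µg/ml with 0.2 mg/ml lysate; pSTAT5 (Y694/699) antibody 20 µg/ml with 2 mg/ml lysate. GAPDH (0.4 µg/ml) as loading reference; HRP anti-rabbit secondary.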

[9] = Cytotoxicity against human HS5 cells assessed as cell death at 5 uM incubated for 72 hrs in presence of imatinib by PI staining based flow cytometry; conditions: hs5, 72 h
Summary of the method: as §1

[10] = biological target: T2, Signal transducer and activator of transcription 5A (Homo sapiens) (UniProt P42229); experiment: Inhibition of STAT5 phosphorylation at Y694/699 residue in imatinib-resistant human K562 cells assessed as phosphorylated STAT5 level at 5 uM incubated for 6 hrs by Jess Simple Western immunoassay (reference value: 100%); type: cell-based; parameters: scale not given: the % may be the effect or the level left
T2 sequence (whole entry): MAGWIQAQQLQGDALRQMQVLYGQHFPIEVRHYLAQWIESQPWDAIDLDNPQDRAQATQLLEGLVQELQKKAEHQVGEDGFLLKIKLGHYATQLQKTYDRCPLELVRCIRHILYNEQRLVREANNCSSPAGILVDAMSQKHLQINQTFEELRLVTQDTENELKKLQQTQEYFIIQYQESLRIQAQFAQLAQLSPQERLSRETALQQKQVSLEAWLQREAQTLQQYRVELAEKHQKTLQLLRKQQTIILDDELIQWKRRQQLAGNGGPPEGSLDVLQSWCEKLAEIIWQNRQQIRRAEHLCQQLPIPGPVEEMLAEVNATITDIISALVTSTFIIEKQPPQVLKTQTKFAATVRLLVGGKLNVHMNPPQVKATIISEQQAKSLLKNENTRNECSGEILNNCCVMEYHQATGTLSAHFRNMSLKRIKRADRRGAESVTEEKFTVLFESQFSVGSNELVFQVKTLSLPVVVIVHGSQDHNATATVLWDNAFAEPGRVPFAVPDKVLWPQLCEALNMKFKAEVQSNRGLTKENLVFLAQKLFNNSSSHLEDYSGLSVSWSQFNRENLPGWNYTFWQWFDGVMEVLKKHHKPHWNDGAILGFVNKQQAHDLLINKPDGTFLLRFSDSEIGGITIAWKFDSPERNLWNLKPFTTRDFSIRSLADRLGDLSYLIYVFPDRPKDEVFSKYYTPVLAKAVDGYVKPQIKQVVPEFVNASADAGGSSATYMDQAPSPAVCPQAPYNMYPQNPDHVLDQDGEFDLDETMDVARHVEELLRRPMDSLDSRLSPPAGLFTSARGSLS
Summary of the method: as §2

[11] = biological target: T2, Signal transducer and activator of transcription 5A (Homo sapiens); experiment: Inhibition of STAT5 phosphorylation at Y694/699 residue in imatinib-resistant human K562 cells assessed as phosphorylated STAT5 level at 5 uM incubated for 6 hrs in presence of imatinib by Jess Simple Western immunoassay (reference value: 100%); type: cell-based; parameters: scale not given: the % may be the effect or the level left
K562 [12] = experiment: Cytotoxicity against imatinib-resistant human K562 cells assessed as cell death at 5 uM incubated for 72 hrs by propidium iodide staining based flow cytometry; conditions: k562, 72 h
Summary of the method: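 K562-resistant cells, a doxorubicin-resistant K562 subclone (KD225), grown in RPMI 1640 with 10% FCS. Seeded 2×10^5/well and exposed 72 h to compound alone or with 1 µM imatinib. PI/Triton X-100 staining 2 h at 4 °C; flow cytometry scoring sub-G1 nuclei as dead cells. DMSO vehicle (≤0.1%) controls. Mean ± SEM of ≥3 experiments.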

SMILES	Activity (COS-7 [1])	Activity (K562 [2]) [%]	Activity (COS-7 [3])	Emax at 10 µM [4] [%]	Activity [5] [%]	Activity [6]	Activity (K562 [7]) [%]	Activity [8] [%]	Activity [9]	Activity [10] [%]	Activity [11] [%]	Activity (K562 [12])
CCCc1nc2c(Cl)cccc2n1Cc1ccc(-c2ccccc2C(=O)OC)cc1	Non-Toxic	>85	Non-Toxic	22.2	101	Non-Toxic	57	103	Non-Toxic	87	3	<= 20%
CCCc1nc2c([N+](=O)[O-])cccc2n1Cc1ccc(-c2ccccc2C#N)cc1	Non-Toxic	>85	Non-Toxic	37.9	–	Non-Toxic	50	–	Non-Toxic	–	–	<= 20%
CCCc1nc2ccccc2n1Cc1ccc(-c2ccccc2C#N)cc1	Non-Toxic	>85	Non-Toxic	64.5	96	Non-Toxic	50	98	Non-Toxic	78	3	<= 20%
CCCc1nc2c(OC)cccc2n1Cc1ccc(-c2ccccc2C(=O)OC)cc1	Non-Toxic	>85	Non-Toxic	20.7	–	Non-Toxic	57	–	Non-Toxic	–	–	<= 20%
CCCc1nc2ccc(Br)cc2n1Cc1ccc(-c2ccccc2C(=O)OC)cc1	–	63	–	–	–	–	–	–	–	–	–	–
CCCc1nc2c(Cl)cccc2n1Cc1ccc(-c2ccccc2C#N)cc1	Non-Toxic	>85	Non-Toxic	68.4	109	Non-Toxic	50	107	Non-Toxic	81	12	<= 20%
CCCc1nc2cc(Br)ccc2n1Cc1ccc(-c2ccccc2C(=O)OC)cc1	–	31	–	–	–	–	–	–	–	–	–	–
CCCc1nc2c(C)cccc2n1Cc1ccc(-c2ccccc2C(=O)OC)cc1	Non-Toxic	>85	Non-Toxic	13.8	–	Non-Toxic	40	–	Non-Toxic	–	–	<= 20%
CCCc1nc2c(N)cccc2n1Cc1ccc(-c2ccccc2C(=O)OC)cc1	Non-Toxic	–	Non-Toxic	0.11	–	Non-Toxic	26	–	Non-Toxic	–	–	<= 20%
CCCc1nc2c(OC)cccc2n1Cc1ccc(-c2ccccc2C#N)cc1	Non-Toxic	>85	Non-Toxic	45.9	–	Non-Toxic	50	–	Non-Toxic	–	–	<= 20%
CCCc1nc2c([N+](=O)[O-])cccc2n1Cc1ccc(-c2ccccc2C(=O)OC)cc1	Non-Toxic	>85	Non-Toxic	15	–	Non-Toxic	57	–	Non-Toxic	–	–	<= 20%
CCCc1nc2c(C)cccc2n1Cc1ccc(-c2ccccc2C#N)cc1	Non-Toxic	>85	Non-Toxic	32.2	–	Non-Toxic	50	–	Non-Toxic	–	–	<= 20%
CCCc1nc2c(N)cccc2n1Cc1ccc(-c2ccccc2C#N)cc1	Non-Toxic	–	Non-Toxic	43	–	Non-Toxic	28	–	Non-Toxic	–	–	<= 20%
